# Many of the other results were omitted from the sample, so hits are more common in it than they were.
# GASC1 inh: KDM4C (human) demethylase inhibition. AID 720574. inhibition, % at 12.5 µM. 96,000 tested, 0.15% active. GST-KDM4C 2-372, H3K9me3 peptide, LANCE TR-FRET. Q9H3R0;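 active = mean replicate inhibition above about 25%, with at least 55% of replicates also reaching it, limit read from the data, passing the limit was not always enough; inconclusive = only one of those two conditions met; inactive = neither condition met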
# Target sequence (Q9H3R0 2-372 limits assumed): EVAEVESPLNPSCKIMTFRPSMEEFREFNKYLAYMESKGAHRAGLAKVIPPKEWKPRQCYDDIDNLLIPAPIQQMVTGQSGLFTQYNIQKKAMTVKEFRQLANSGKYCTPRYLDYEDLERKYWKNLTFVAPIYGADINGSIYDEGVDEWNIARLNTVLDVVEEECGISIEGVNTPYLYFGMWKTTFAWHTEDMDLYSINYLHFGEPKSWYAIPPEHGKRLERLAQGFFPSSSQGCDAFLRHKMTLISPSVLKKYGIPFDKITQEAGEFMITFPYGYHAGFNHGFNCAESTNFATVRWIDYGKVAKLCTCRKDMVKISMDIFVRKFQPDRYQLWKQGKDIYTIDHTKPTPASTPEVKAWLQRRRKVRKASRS
#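 material = GST-tagged GASC-1 (JMJD2C) catalytic fragment, aa 2-372 | amount = enzyme final amount 10 nM | medium = HEPES buffer, pH 7.5, plus ascorbate | also added = H3K9me3 peptide substrate, Fe(II), 2-oxoglutarate | dosing = single dose | times = 30 min demethylation and 1 h detection at room temperature | detection = LANCE TR-FRET | read-out basis = Fall in 671/618 emission ratio as inhibition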
# T cruzi growth-1: T. cruzi proliferation inhibition. T. cruzi beta-gal in NIH3T3, GalScreen luminescence, 90 h. 77,000 tested, 5.9% active. inhibition, % at 8.34 µM;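 active = mean inhibition above about 93%, with at least 55% of replicates each passing it, limit read from the data, passing the limit was not always enough; inconclusive = only one of those two conditions holds; inactive = neither condition holds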
# IDH1 R132H inh: inhibitors of human IDH1 R132H. O75874. IDH1 R132H reductase, diaphorase/resazurin fluorescence, 60 min. inhibition, % at 10 µM. 70,000 tested, 0.18% active; in the data active = inhibition above about 34%; inconclusive = no clear call, values can overlap the other calls; inactive = below about 11%
# T cruzi growth-2: blocks T. cruzi growth in NIH3T3 host cells; shares compounds with T cruzi growth-1; T. cruzi beta-gal in NIH3T3, GalScreen luminescence, 90 h; inhibition, % at 8.35 µM; AID 651739; 5,600 tested, 72% active;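 active = mean replicate inhibition above about 95% and at least 55% of replicates individually reaching it, limit read from the data; inconclusive = only one of the two criteria is met; inactive = neither criterion is met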
# T cruzi growth-3: blocks T. cruzi growth in NIH3T3 host cells. inhibition, % at 2.09 µM. 5,600 tested, 21% active. T. cruzi beta-gal in NIH3T3, GalScreen luminescence, 90 h. AID 651740. shares compounds with T cruzi growth-1;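 active = mean inhibition above about 95%, with at least 55% of replicates also reaching it, limit read from the data; inconclusive = meets just one of the two conditions; inactive = meets neither condition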
# 3T3 cytotox: cytotoxicity in mouse NIH/3T3 fibroblasts | shares compounds with T cruzi growth-1 | NIH/3T3 viability, CellTiter-Glo ATP luminescence, 90 h | cytotoxicity (signal decrease), % at 8.35 µM | 5,600 tested, 14% active | AID 651742;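 active = mean signal decrease across replicates above about 35% based on untreated-well scatter, with enough replicates individually passing, limit read from the data; inconclusive = no rule stated though some were filed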
# 3T3 cytotox 2: kills mouse NIH/3T3 fibroblasts; shares compounds with T cruzi growth-1; NIH/3T3 viability, CellTiter-Glo ATP luminescence, 90 h; inhibition, % at 24.9 µM; 5,600 tested, 56% active; AID 651744;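 active = mean loss of cell viability signal at or above a set limit, and enough replicates individually reaching it; inconclusive = meets only the mean limit or only the replicate share; inactive = meets neither condition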
# Numbers stand for hits; 0 = inactive; ? = inconclusive; - = not tested or not shown.
SMILES,GASC1 inh,T cruzi growth-1,IDH1 R132H inh,T cruzi growth-2,T cruzi growth-3,3T3 cytotox,3T3 cytotox 2
C[C@@H]1CN([C@@H](C)CO)S(=O)(=O)c2ccc(-c3ccc(F)cc3)cc2O[C@@H]1CN(C)C(=O)Nc1ccc(F)cc1,0,123,-,111,0,0,62
Cc1ccc(-c2ccc([C@H]3[C@@H](CO)N4C(=O)CN(C(=O)c5cccnc5)C[C@H]34)cc2)cc1,0,-,-,-,-,-,-
C[C@H]1CN([C@@H](C)CO)C(=O)c2cc(NS(=O)(=O)c3ccc(F)cc3)ccc2O[C@@H]1CN(C)Cc1ccc(Cl)c(Cl)c1,0,?,0,101,0,0,98
Cc1ccc(S(=O)(=O)N(C)C[C@@H]2OCCCC[C@@H](C)Oc3ccc(NC(=O)Nc4ccc5c(c4)OCO5)cc3C(=O)N([C@H](C)CO)C[C@H]2C)cc1,0,-,0,-,-,-,-
COc1ccc(CN(C)C[C@H]2OCCCC[C@@H](C)Oc3ccc(N(C)C)cc3C(=O)N([C@@H](C)CO)C[C@@H]2C)cc1,0,0,-,-,-,-,-
COc1ccc(S(=O)(=O)Nc2ccc3c(c2)C(=O)N([C@@H](C)CO)C[C@@H](C)[C@@H](CN(C)S(=O)(=O)c2ccc(C)cc2)OCCCC[C@H](C)O3)cc1,0,-,0,-,-,-,-
CCCOc1ccc(C2C(C(=O)Nc3ccccc3OC)=C(C)Nc3ncnn32)cc1OC (stereo not given),-,-,0,-,-,-,-
COc1ccc(S(=O)(=O)N(C)C[C@@H]2OCCCC[C@H](C)Oc3ccc(NS(=O)(=O)c4ccc(C)cc4)cc3C(=O)N([C@@H](C)CO)C[C@H]2C)cc1,0,0,0,-,-,-,-
C[C@H]1CN([C@@H](C)CO)S(=O)(=O)c2ccc(C3=CCCCC3)cc2O[C@@H]1CN(C)C(=O)C1CCC1,0,0,0,-,-,-,-
COc1ccc(S(=O)(=O)N(C)C[C@H]2OCCCC[C@H](C)Oc3ccc(NC(=O)NC4CCCCC4)cc3C(=O)N([C@H](C)CO)C[C@H]2C)cc1,0,0,0,-,-,-,-
C[C@@H]1CCCCO[C@H](CN(C)Cc2ccc(C(F)(F)F)cc2)[C@H](C)CN([C@H](C)CO)C(=O)c2cc(NC(=O)C3CCCCC3)ccc2O1,0,?,-,96,110,0,0
CCCC#Cc1ccc2c(c1)O[C@H](CN(C)S(=O)(=O)c1cccc(F)c1)[C@@H](C)CN([C@@H](C)CO)S2(=O)=O,0,114,0,100,117,0,104
Cn1cnc(S(=O)(=O)N2CC[C@@H]3[C@H]2c2cc(-c4ccccc4)ccc2N[C@@H]3CO)c1,0,?,-,110.5,?,0,0
Cc1ccccc1-c1ccc([C@@H]2[C@@H](CO)N3CCCCN(S(=O)(=O)c4ccc(F)cc4)C[C@H]23)cc1,0,0,-,-,-,-,-
C[C@@H]1CN([C@H](C)CO)C(=O)CCCn2cc(nn2)CO[C@@H]1CN(C)C,0,0,0,-,-,-,-
Cc1ccc(S(=O)(=O)Nc2ccc3c(c2)C(=O)N([C@H](C)CO)C[C@H](C)[C@H](CN(C)C(=O)NC2CCCCC2)OCCCC[C@H](C)O3)cc1,0,117.7,-,105.4,0,0,0
CC(C)CC#Cc1ccc2c(c1)O[C@@H](CN(C)Cc1ccccc1)[C@H](C)CN([C@H](C)CO)S2(=O)=O,0,0,0,-,-,-,-
Cn1nc(-c2ccc(NCCN3CCOCC3)c([N+](=O)[O-])c2)c2ccccc2c1=O,-,-,0,-,-,-,-
C/C=C/c1ccc([C@H]2[C@@H](CO)N(C(=O)c3cnccn3)C23CN(C(=O)C2CC2)C3)cc1,0,-,-,-,-,-,-
CC(Oc1ccc(Cl)cc1Cl)C(=O)NC(=S)Nc1cccc(NC(=O)c2cccs2)c1 (stereo not given),-,-,0,-,-,-,-
Cc1ccc(S(=O)(=O)Nc2ccc3c(c2)C(=O)N([C@@H](C)CO)C[C@@H](C)[C@@H](CN(C)S(=O)(=O)c2ccccc2)OCCCC[C@H](C)O3)cc1,-,97.4,0,102.2,0,0,0
CN(C)CC(=O)N1[C@@H]2c3cccc(=O)n3C[C@@H]2[C@@H](CO)[C@@H]1C(=O)NCc1ccccc1F,0,-,-,-,-,-,-
O=C(CN1C(=O)c2ccccc2S1(=O)=O)Nc1cccc(O)c1,-,-,0,-,-,-,-
C[C@H]1CN([C@@H](C)CO)C(=O)CCCn2cc(nn2)CO[C@@H]1CN(C)C(=O)Nc1ccc(C(C)(C)C)cc1,-,0,0,-,-,-,-
O=C(Cc1ccccc1)N1CC[C@H]2[C@H](CO)Nc3ccc(-c4cccc(F)c4)cc3[C@H]21,0,0,-,-,-,-,-

# Screens deposited in PubChem by Broad Institute.
